Laboratory results reported in ChEMBL document CHEMBL4270482, “Cytotoxic Fusicoccane-Type Diterpenoids from Streptomyces violascens Isolated from Ailuropoda melanoleuca Feces” (J Nat Prod, 2017).
Where a name gives a salt, the structure may show the parent alone. The source made the active and inactive calls. The rule behind the calls is not given here.

Tests used:
HCT-116 [1] = experiment: Cytotoxicity against human HCT116 cells assessed as inhibition of growth incubated for 72 hrs by MTT assay; format: functional, cell-based; conditions: HCT-116, 72 h
In short: (§1)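 Cells grown in RPMI-1640 or DMEM with 10% heat-inactivated FBS. Exposed to six concentrations (100, 33, 10, 3.3, 1.0, 0.33 μM) for 72 h at 37 °C. MTT (5 mg/mL, 10 μL) added for 4 h, then medium removed and DMSO added, absorbance read at 570 nm. IC50 is the concentration giving 50% lower absorbance than control. Mean ± SD of three independent experiments; adriamycin positive control.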

HCT-116 [2] = experiment: Cytotoxicity against human HCT116 cells assessed as inhibition of growth at 200 uM incubated for 72 hrs by MTT assay; format: functional; conditions: for inhibition at 200 µM: HCT-116, 72 h
SMMC-7721 [3] = experiment: Cytotoxicity against human SMMC7721 cells assessed as inhibition of growth at 200 uM incubated for 72 hrs by MTT assay; format: functional; conditions: for inhibition at 200 µM: SMMC-7721, 72 h
HeLa [4] = experiment: Cytotoxicity against human HeLa cells assessed as inhibition of growth at 200 uM incubated for 72 hrs by MTT assay; format: functional
BGC-823 [5] = experiment: Cytotoxicity against human BGC823 cells assessed as inhibition of growth incubated for 72 hrs by MTT assay; format: functional, cell-based; conditions: BGC-823, 72 h; in short: as §1
NCI-H460 [6] = experiment: Cytotoxicity against human NCI-H460 cells assessed as inhibition of growth incubated for 72 hrs by MTT assay; format: functional, cell-based; conditions: NCI-H460, 72 h; in short: as §1
SMMC-7721 [7] = experiment: Cytotoxicity against human SMMC7721 cells assessed as inhibition of growth incubated for 72 hrs by MTT assay; format: functional, cell-based; conditions: SMMC-7721, 72 h; in short: as §1
BGC-823 [8] = experiment: Cytotoxicity against human BGC823 cells assessed as inhibition of growth at 200 uM incubated for 72 hrs by MTT assay; format: functional; conditions: for inhibition at 200 µM: BGC-823, 72 h
HeLa [9] = experiment: Cytotoxicity against human HeLa cells assessed as inhibition of growth incubated for 72 hrs by MTT assay; format: functional, cell-based; in short: as §1
NCI-H460 [10] = experiment: Cytotoxicity against human NCI-H460 cells assessed as inhibition of growth at 200 uM incubated for 72 hrs by MTT assay; format: functional; conditions: for inhibition at 200 µM: NCI-H460, 72 h
SMMC-7721 [11] = experiment: Inhibition of cell adhesion of human SMMC7721 cells at 0.61 to 5.49 uM incubated for 1 hr by matrigel based assay; format: functional
In short: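 Wells coated overnight with Matrigel in 0.5% serum-free RPMI-1640, blocked with 2% BSA for 30 min and washed with PBS. SMMC7721 cells (2 × 10^4/well) added with 0.61, 1.83 or 5.49 μM and left to adhere for 1 h. Medium removed, 0.2% crystal violet applied for 10 min, dye dissolved in DMSO, OD read at 540 nm. Mean ± SD, n = 3.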

SMMC-7721 [12] = experiment: Inhibition of MMP9 gene expression in human SMMC7721 cells at […] to 5.49 uM incubated for 24 hrs by real-time PCR analysis; format: functional, cell-based
In short: (§2)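 SMMC7721 cells (5 × 10^5/well) treated with 0.61, 1.83 or 5.49 μM for 24 h. Total RNA analysed by SYBR Green qPCR using MMP-2 and MMP-9 specific primers. Cycling: 95 °C for 10 min, then 44 cycles of 95 °C 10 s, 60 °C 20 s, 72 °C 20 s. GAPDH internal control.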

SMMC-7721 [13] = experiment: Inhibition of cell migration of human SMMC7721 cells incubated for 24 hrs by H and E staining based transwell chamber assay; format: functional
In short: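 Transwell migration: 4 × 10^5 SMMC7721 cells in RPMI-1640 with 0.1% FBS plus 0.61, 1.83 or 5.49 μM placed in upper chamber; lower chamber held RPMI-1640 with 10% FBS. Cells on the lower membrane surface fixed in paraformaldehyde for 30 min and stained with H&E for 5 min. Methods give 6 h, legend gives 24 h. Vehicle control; mean ± SD, n = 3.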

SMMC-7721 [14] = experiment: Cytotoxicity against human SMMC7721 cells assessed as inhibition of growth at 0.6 to 5.5 uM incubated for 24 hrs by MTT assay; format: functional, cell-based
In short: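 SMMC7721 viability measured by MTT after exposure to 0, 0.61, 1.83, 5.49 or 16.5 μM for 0, 24, 48 and 72 h. Vehicle-treated cells served as control. Mean ± SD, n = 3.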

[15] = biological target: Matrix metalloproteinase-9 (Homo sapiens) (UniProt P14780); experiment: Inhibition of MMP9 activity in human SMMC7721 cells incubated for 24 hrs by gelatin zymography; format: cell-based
Matrix metalloproteinase-9 (Homo sapiens), sequence (P14780 whole entry): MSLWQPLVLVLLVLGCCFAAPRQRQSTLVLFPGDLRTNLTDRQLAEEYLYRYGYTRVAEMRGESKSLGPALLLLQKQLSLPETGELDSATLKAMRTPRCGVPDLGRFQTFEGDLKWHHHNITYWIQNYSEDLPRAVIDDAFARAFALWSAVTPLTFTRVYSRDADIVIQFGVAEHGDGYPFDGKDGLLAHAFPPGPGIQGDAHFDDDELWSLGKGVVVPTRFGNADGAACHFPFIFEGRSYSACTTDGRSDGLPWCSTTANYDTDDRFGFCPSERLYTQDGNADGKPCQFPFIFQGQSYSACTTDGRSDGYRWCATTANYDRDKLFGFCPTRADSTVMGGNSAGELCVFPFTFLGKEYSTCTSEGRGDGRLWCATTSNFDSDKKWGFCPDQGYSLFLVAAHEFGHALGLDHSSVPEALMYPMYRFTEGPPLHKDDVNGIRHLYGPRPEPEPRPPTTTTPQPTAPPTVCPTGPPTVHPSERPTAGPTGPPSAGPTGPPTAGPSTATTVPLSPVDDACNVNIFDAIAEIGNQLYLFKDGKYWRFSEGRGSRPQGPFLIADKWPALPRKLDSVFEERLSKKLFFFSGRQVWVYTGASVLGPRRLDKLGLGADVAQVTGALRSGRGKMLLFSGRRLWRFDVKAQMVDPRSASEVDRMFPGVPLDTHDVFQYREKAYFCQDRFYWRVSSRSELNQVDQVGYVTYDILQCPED
In short: (§3)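 SMMC7721 cells (2 × 10^5/well) treated with 0.61, 1.83 or 5.49 μM for 24 h. Culture supernatants run on 10% SDS-PAGE containing 0.1% gelatin. Gels washed in 2.5% Triton X-100 (three 1-h washes), then incubated 36 h at 37 °C in 50 mM Tris-HCl, 10 mM CaCl2, 1 μM ZnCl2, 0.2 M NaCl, pH 7.6. Coomassie R250 stain; bands at 72 kDa (MMP-2) and 92 kDa (MMP-9) quantified by densitometry. Mean ± SD, n = 3.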

SMMC-7721 [16] = experiment: Inhibition of MMP2 protein expression in human SMMC7721 cells at […] to 5.49 uM incubated for 24 hrs by Western blot analysis; format: functional, cell-based
In short: (§4)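 SMMC7721 cells (5 × 10^5/well) treated with 0.61, 1.83 or 5.49 μM for 24 h, then lysed in RIPA buffer with protease inhibitors for 40 min on ice. Protein (60 μg) resolved on 10% SDS-PAGE and transferred to PVDF. Probed with MMP-2 or MMP-9 primary antibody and peroxidase-conjugated secondary, detected by chemiluminescence, normalized to GAPDH.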

SMMC-7721 [17] = experiment: Inhibition of MMP2 gene expression in human SMMC7721 cells at […] to 5.49 uM incubated for 24 hrs by real-time PCR analysis; format: functional, cell-based; in short: as §2
SMMC-7721 [18] = experiment: Inhibition of MMP9 protein expression in human SMMC7721 cells at […] to 5.49 uM incubated for 24 hrs by Western blot analysis; format: functional, cell-based; in short: as §4
[19] = biological target: 72 kDa type IV collagenase (Homo sapiens) (UniProt P08253); experiment: Inhibition of MMP2 activity in human SMMC7721 cells incubated for 24 hrs by gelatin zymography; format: cell-based; in short: as §3
72 kDa type IV collagenase (Homo sapiens), sequence (P08253 110-660 limits assumed): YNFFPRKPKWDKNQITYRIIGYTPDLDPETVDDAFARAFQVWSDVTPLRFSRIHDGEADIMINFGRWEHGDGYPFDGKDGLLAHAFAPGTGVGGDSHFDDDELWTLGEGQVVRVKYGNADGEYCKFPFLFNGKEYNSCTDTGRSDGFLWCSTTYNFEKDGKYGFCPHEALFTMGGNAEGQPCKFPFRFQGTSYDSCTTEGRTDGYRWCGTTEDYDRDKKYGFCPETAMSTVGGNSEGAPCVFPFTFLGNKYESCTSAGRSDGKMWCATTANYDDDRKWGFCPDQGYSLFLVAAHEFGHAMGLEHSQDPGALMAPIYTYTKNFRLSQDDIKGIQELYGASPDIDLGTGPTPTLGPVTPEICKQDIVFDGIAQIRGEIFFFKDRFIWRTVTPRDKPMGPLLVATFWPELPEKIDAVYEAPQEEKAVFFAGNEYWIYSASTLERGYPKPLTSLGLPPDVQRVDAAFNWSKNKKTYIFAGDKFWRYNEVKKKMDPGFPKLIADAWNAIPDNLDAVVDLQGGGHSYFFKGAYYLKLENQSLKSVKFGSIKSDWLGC

Row | SMILES | IC50 (HCT-116 [1]) | inhibition at 200 µM (HCT-116 [2]) | inhibition at 200 µM (SMMC-7721 [3]) | inhibition at 200 µM (HeLa [4]) | IC50 (BGC-823 [5]) | IC50 (NCI-H460 [6]) | IC50 (SMMC-7721 [7]) | inhibition at 200 µM (BGC-823 [8]) | IC50 (HeLa [9]) | inhibition at 200 µM (NCI-H460 [10]) | other results
1 | CC(C)[C@H]1CC[C@]2(C)C[C@@H]3[C@H](CO)C[C@@H](O)[C@H]3[C@@](C)(O)C/C=C/12 | > 100 µM | 90% | 90% | 90% | > 100 µM | > 100 µM | > 100 µM | 90% | > 100 µM | 90% | –
2 | CC(C)[C@H]1C[C@H](O)[C@]2(C)C[C@@H]3[C@H](CO)C[C@@H](O)[C@H]3[C@@](C)(O)C/C=C/12 | > 100 µM | 50% | 50% | 50% | > 100 µM | > 100 µM | > 100 µM | 50% | > 100 µM | 50% | –
3 | COc1cccc2c1C(=O)c1c(O)c3c(c(O)c1C2=O)C[C@@](O)(C(=O)CO)C[C@@H]3O[C@H]1C[C@H](N)[C@H](O)[C@H](C)O1 [DOXORUBICIN HYDROCHLORIDE] | 1.4 µM | – | – | – | 1.5 µM | 1 µM | 2.2 µM | – | – | – | –
4 | CCC(=O)[C@@H](C)[C@H]1O[C@@](O)([C@H](C)C(=O)OC[C@H](C)[C@H]2CC[C@]3(C)C[C@@H]4[C@H](CO)C[C@@H](O)[C@H]4[C@@](C)(O)C/C=C/23)[C@H](C)C[C@H]1C | 6.7 µM | – | – | – | 7 µM | 4.1 µM | 8.9 µM | – | 6.7 µM | – | –
5 | CC(C)[C@@]1(O)CC[C@]2(C)C[C@@H]3[C@H](CO)C[C@@H](O)[C@H]3[C@@](C)(O)C/C=C\21 | > 100 µM | – | – | – | > 100 µM | > 100 µM | > 100 µM | – | > 100 µM | – | inhibition (HCT-116 [2]): inactive; inhibition (SMMC-7721 [3]): inactive; inhibition (HeLa [4]): inactive; inhibition (BGC-823 [8]): inactive; inhibition (NCI-H460 [10]): inactive
6 | CC(C)[C@H]1C[C@@H](O)[C@]2(C)C[C@@H]3[C@H](CO)C[C@@H](O)[C@H]3[C@@](C)(O)C/C=C/12 | > 100 µM | 50% | 50% | 50% | > 100 µM | > 100 µM | > 100 µM | 50% | > 100 µM | 50% | –
7 | CCCC(=O)[C@@H](C)[C@H]1O[C@@](O)([C@H](C)C(=O)OC[C@H](C)[C@H]2CC[C@]3(C)C[C@@H]4[C@H](CO)C[C@@H](O)[C@H]4[C@@](C)(O)C/C=C/23)[C@H](C)C[C@H]1C | 5.8 µM | – | – | – | 10.5 µM | 3.5 µM | 9.6 µM | – | 7.6 µM | – | inhibition (SMMC-7721 [11]): Active; inhibition (SMMC-7721 [12]): Dose-dependent effect; inhibition (SMMC-7721 [13]): Dose-dependent effect; Activity (SMMC-7721 [14]): inactive; inhibition [15]: Dose-dependent effect; inhibition (SMMC-7721 [16]): Active; inhibition (SMMC-7721 [17]): Dose-dependent effect; inhibition (SMMC-7721 [18]): Active; inhibition [19]: Dose-dependent effect
8 | CCC(=O)[C@@H](C)[C@H]1O[C@@](O)([C@@H](C)C(=O)OC[C@H](C)[C@H]2CC[C@]3(C)C[C@@H]4[C@H](CO)C[C@@H](O)[C@H]4[C@@](C)(O)C/C=C/23)[C@H](C)C[C@H]1C | 8 µM | – | – | – | 9.5 µM | 6.1 µM | 14.1 µM | – | 9.3 µM | – | –
